Assay [1] relates to Chorioallantoic membrane. The assay is described as follows: Antiangiogenic activity in chicken chorioallantoic membrane assessed as inhibition of VEGF-induced blood vessel formation at 0.01 nmol […] measured after 3 days. The format is functional, cell membranes. Particulars: Gallus gallus.
Assay [2] relates to Chorioallantoic membrane. The assay is described as follows: Antiangiogenic activity in chicken chorioallantoic membrane assessed as inhibition of VEGF-induced blood vessel formation treated 30 mins before VEGF addition measured after 3 days. The format is functional. To be noted: Gallus gallus.
The test system of assay [3] is Chorioallantoic membrane. The assay is described as follows: Antiangiogenic activity in human A549 cells inoculated chicken chorioallantoic membrane assessed as inhibition of blood vessel formation at 0.01 pmol after 3 days. It is filed as functional, Gallus gallus. An outline of the steps: (§1)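 A549 lung cancer cells (2 × 10⁶ cells/CAM) in Matrigel inoculated onto CAM instead of VEGF, then compound at varied doses; three days at 37 °C, 55% humidity. Vessel branch points within tumor region counted double-blind by two observers; mean ± S.E.M.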

In assay [4] the test system is Chorioallantoic membrane. As to the kind of experiment: Antiangiogenic activity in human A549 cells inoculated chicken chorioallantoic membrane assessed as inhibition of blood vessel formation at 0.1 pmol after 3 days. It is filed as functional, Gallus gallus. An outline of the steps:
as §1

Assay [5] concerns Chorioallantoic membrane. The assay is described as follows: Antiangiogenic activity in human A549 cells inoculated chicken chorioallantoic membrane assessed as inhibition of blood vessel formation at 1 pmol after 3 days. It is filed as functional, Gallus gallus. The procedure, abridged:
as §1

Assay [6] has as its system A549. As to the kind of experiment: Cytotoxicity against human A549 cells inoculated with chicken chorioallantoic membrane assessed as tumor inhibition at 0.01 pmol after 3 days. It is filed as functional. The procedure, abridged: (§2)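 A549 cells (2 × 10⁶ cells/CAM) in Matrigel implanted on CAM, then compound at different concentrations; incubated three days at 37 °C, 55% humidity. Tumor mass grown on CAM isolated and weighed; mean ± S.E.M.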

The subject of assay [7] is A549. The assay is described as follows: Cytotoxicity against human A549 cells inoculated with chicken chorioallantoic membrane assessed as tumor inhibition at 0.1 pmol after 3 days. The format is functional. The procedure, abridged:
as §2

Assay [8] relates to A549. The assay is described as follows: Cytotoxicity against human A549 cells inoculated with chicken chorioallantoic membrane assessed as tumor inhibition at 1 pmol after 3 days. It is filed as functional. An outline of the steps: as §2
In assay [9] the test system is Chorioallantoic membrane. The assay is described as follows: Antiangiogenic activity in human A549 cells inoculated chicken chorioallantoic membrane assessed as inhibition of blood vessel formation after 3 days. The format is functional, cell-based. To be noted: Gallus gallus. The procedure, abridged: as §1
The test system of assay [10] is A549. As to the kind of experiment: Cytotoxicity against human A549 cells inoculated with chicken chorioallantoic membrane assessed as tumor inhibition after 3 days. It is filed as functional, cell-based. An outline of the steps: as §2

Consider 19 compounds from ChEMBL document CHEMBL3232802, “6-Amino-2,4,5-trimethylpyridin-3-ols: a new general synthetic route and antiangiogenic activity” (2014).

The inhibition is how much of the control response was suppressed.

Regarding `Cc1nc(Nc2ccc([N+](=O)[O-])cc2)c(C)c(C)c1O`, the inhibition in assay [1] is 75%; in assay [2] it was “Dose-dependent effect”; in assay [9], “Dose-dependent effect”; in assay [10], “Dose-dependent effect”. For the same compound, the ID50 in assay [2] was found to be 4.4 pg. The “inhibition (INH)” value is given as 19.9% in assay [3]; 25.6% in assay [4]; 34.5% in assay [5]; 25.3% in [6]; 44.4% in assay [7]; 50.1% in [8].
Regarding `Cc1nc(NCCCO)c(C)c(C)c1O`, in assay [1], the inhibition is 46.3%.
As for `Cc1nc(Nc2ccc3c(c2)OCO3)c(C)c(C)c1O`, in assay [1], the inhibition stood at 62.4%.
For `Cc1nc(N)c(C)c(C)c1O`, the inhibition in [1] was 80.9%; in assay [2] it was “Dose-dependent effect”; in assay [9], “Dose-dependent effect”; in [10], “Dose-dependent effect”. For the same compound, the ID50 in assay [2] is 3.2 pg. Also, the “inhibition (INH)” value in [3] amounted to 16.6%; in [4] it was 18%; in [5] it was 20.7%; in assay [6] it was 20.5%; in [7], 25.2%; in assay [8], 27.4%.
Regarding `Cc1nc(N2CCN(C)CC2)c(C)c(C)c1O`, in [1], the inhibition amounted to 24.7%.
`Cc1nc(NCc2ccccc2)c(C)c(C)c1O`: the inhibition in [1] turned out to be 56.7%.
On the same count and under the same terms, the value for `Cc1nc(NC2CCCCC2)c(C)c(C)c1O` was 36.8%; that for `CCCCCCNc1nc(C)c(O)c(C)c1C` was 53.7%.
Turning to `CN(C)c1ccc(/C=C2\C(=O)Nc3ccccc32)cc1`, the inhibition is 70.5% in assay [1], “Dose-dependent effect” in assay [2], “Dose-dependent effect” in assay [9] and “Dose-dependent effect” in assay [10]. The ID50 in assay [2] amounted to 10.5 pg. The “inhibition (INH)” value is recorded as 20.8% in assay [3]; 25.1% in assay [4]; 36.2% in assay [5]; 16.2% in [6]; 23.4% in assay [7]; 26.8% in [8].
For the compound `Cc1nc(Nc2ccccc2C(C)C)c(C)c(C)c1O`, in [1], the inhibition worked out at 55.3%.
Regarding `Cc1nc(Nc2ccc(Br)cc2)c(C)c(C)c1O`, the inhibition in assay [1] worked out at 61.7%.
`Cc1nc(NCCCOc2nc(C)c(O)c(C)c2C)c(C)c(C)c1O`: the inhibition in assay [1] came to 67.3%.
Still for that read-out and setting: the value for `Cc1nc(N(c2ccccc2)c2ccccc2)c(C)c(C)c1O` was 65.4%; that for `Cc1nc(N(C)c2ccccn2)c(C)c(C)c1O` was 42.2%.
On the same count and under the same terms, the result for `CCCCCCCCCCCCCCCCNc1nc(C)c(O)c(C)c1C` reads 30.1%; that for `Cc1nc(N2CCCC2)c(C)c(C)c1O`, 69.5%; that for `Cc1nc(Nc2ccccc2)c(C)c(C)c1O`, 69.4%.
As to `Cc1nc(N2CCOCC2)c(C)c(C)c1O`, in assay [1], the inhibition came to 59%.
The same measure, in the same setting: the result for `Cc1nc(-n2cccc2)c(C)c(C)c1O` reads 44%.
